Published values of several laboratories.
Lines come from different studies, so protocols differ.
ADAM17: Disintegrin and metalloproteinase domain-containing protein 17 (ADAM17, Homo sapiens, UniProt P78536)
MAPKAPK2: MAP kinase-activated protein kinase 2 (MAPKAPK2, Homo sapiens, UniProt P49137)

The inhibition of C[C@H](C(=O)N[C@H]1COc2ccccc2[C@@H]1S(C)(=O)=O)c1ccc(F)cc1 is reported as 4% (Gamma-aminobutyric acid type B receptor subunit 1 (GABBR1, Homo sapiens, UniProt Q9UBS5); cell-free assay; 10 µM).
CN(C)C(=O)COC(=O)Cc1ccc(OC(=O)c2ccc(NC(=N)N)cc2)cc1 gave an inhibition of 6% (ADAM17; enzyme activity; inhibitor; 10 µM).
CCN(CC)CCCC[C@H](NC(=O)[C@H](CC(C)C)NC(=O)[C@H](C)NC(=O)[C@H](Cc1ccccc1)NC(=O)c1ccc(C(C)(C)C)cc1)C(=O)N[C@@H](CO)C(=O)OC gave an inhibition of 85% (Vasopressin V1a receptor (AVPR1A, Homo sapiens, UniProt P37288); ligand displacement; radioligand; 10 µM).
With c1ccc(C(NCCNC(c2ccccc2)c2ccccc2)c2ccccc2)cc1 the inhibition was 0% (Vasopressin V1b receptor (AVPR1B, Homo sapiens, UniProt P47901); cell-free assay; 10 µM).
COc1cc2c(cc1OC)-c1c(oc3cc4c(cc3c1=O)CCO4)CO2 has an inhibition of 14.3% (Glycogen synthase kinase-3 beta (GSK3B, Homo sapiens, UniProt P49841); enzyme activity; inhibitor; ADP detection; 100 µM).
With Cn1cc(-c2cc(F)cc(N3CCn4c(cc5c4CCCC5)C3=O)c2CO)cc(Nc2ccc(N3CCN(C4COC4)CC3)cn2)c1=O the inhibition was -7% (Phosphatidylinositol 4,5-bisphosphate 3-kinase catalytic subunit alpha isoform (PIK3CA, Homo sapiens, UniProt P42336); enzyme activity; inhibitor; 0.1 µM).
The inhibition of COCc1c(-c2cc3cc(C)cc(OC)c3s2)c2c(N)ncnn2c1CN1CCNC(=O)C1 is reported as 18% (Motilin receptor (MLNR, Homo sapiens, UniProt O43193); ligand displacement; radioligand; 10 µM).
The inhibition of CC(C)C[C@H](CC(=O)NO)C(=O)N[C@H](C(=O)N[C@@H](C)C(=O)NCCN)C(C)(C)C is reported as 73% (ADAM17; enzyme activity; inhibitor; 10 µM).
C#Cc1n[nH]c2c(-c3cn([C@@H](C)c4ccccc4)c(=O)[nH]c3=O)cc(F)cc12 gave an inhibition of 11.6% (MAPKAPK2; enzyme activity; inhibitor; 0.1 µM).
With COc1cc(Nc2ncc(F)c(Nc3ccc4c(n3)NC(=O)C(C)(C)O4)n2)cc(OC)c1OC the inhibition was 0% (Serine/threonine-protein kinase 32B (STK32B, Homo sapiens, UniProt Q9NY57); binding; competition with immobilised ligand; 10 µM).
N=C(N)c1ccc2cc(OC(=O)c3ccc(N=C(N)N)cc3)ccc2c1 has an inhibition of 5% (ADAM17; enzyme activity; inhibitor; 10 µM).
C#Cc1n[nH]c2c(-c3cn([C@@H](C)c4ccccn4)c(=O)[nH]c3=O)cc(F)cc12 gave an inhibition of 11.8% (MAPKAPK2; enzyme activity; inhibitor; 0.1 µM).
